Data reported in ChEMBL document CHEMBL4118021, “Studies of TAK1-centered polypharmacology with novel covalent TAK1 inhibitors” (Bioorg Med Chem, 2017).
Values belong to the molecule of their own block, whether it stands above or below them. Calls of active or inactive are those of the source. The rule behind the calls is not given here.

Columns and labels:
[1] = target: Serine/threonine-protein kinase MARK2 (Homo sapiens) (UniProt Q7KZI7); assay: Inhibition of MARK2 in human SKCO1 cells at 1 uM after 4 hrs using biotin labeled EVAVKIIDK probe by mass-spectrometric analysis relative to control; type: cell-based
[2] = target: Activated CDC42 kinase 1 (Homo sapiens) (UniProt Q07912); assay: Inhibition of ACK in human SKCO1 cells at 1 uM after 4 hrs using biotin labeled TVSVAVKCLKPDVLSQPEAMDDFIR probe by mass-spectrometric analysis relative to control; type: cell-based
[3] = target: Cyclin-dependent kinase-like 2 (Homo sapiens) (UniProt Q92772); assay: Inhibition of human CDKL2 (1 to 327 residues) expressed in bacterial expression system assessed as enzyme activity at 1 uM by KINOMEScan assay relative to control; design: scale not given: the % may be the effect or the level left
In short: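 In vitro ATP-site competition binding assay (KinomeScan) across a panel of 456 kinases. Compound was tested at 1 and 10 μM. The read-out is the binding inhibition score relative to control.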

[4] = target: T1, Dual specificity mitogen-activated protein kinase kinase 4 (Homo sapiens) (UniProt P45985); assay: Inhibition of human MEK4 (84 to 399 residues) expressed in mammalian expression system assessed as enzyme activity at 10 uM by KINOMEScan assay relative to control; design: scale not given: the % may be the effect or the level left
T1 sequence (whole entry): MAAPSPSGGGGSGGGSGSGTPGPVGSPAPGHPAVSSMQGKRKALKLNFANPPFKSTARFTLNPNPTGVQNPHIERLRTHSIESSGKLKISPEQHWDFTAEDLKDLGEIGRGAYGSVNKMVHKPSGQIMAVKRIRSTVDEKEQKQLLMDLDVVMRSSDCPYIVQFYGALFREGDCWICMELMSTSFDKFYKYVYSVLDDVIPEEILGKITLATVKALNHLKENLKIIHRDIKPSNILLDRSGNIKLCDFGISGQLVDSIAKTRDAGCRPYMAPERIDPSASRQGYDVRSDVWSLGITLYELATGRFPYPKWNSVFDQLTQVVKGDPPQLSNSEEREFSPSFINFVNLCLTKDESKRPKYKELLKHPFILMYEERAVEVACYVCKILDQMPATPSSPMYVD
In short: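 In vitro ATP-site competition binding assay across a panel of 456 kinases, with compound tested at 1 and 10 μM.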

[5] = target: Glucose-6-phosphate isomerase (Homo sapiens) (UniProt P06744); assay: Binding affinity to GPI in human NCI-H358 cells at 1 uM by mass spectrometry based pull down assay; type: cell-based
[6] = target: Reticulon-4 (Homo sapiens) (UniProt Q9NQC3); assay: Binding affinity to RTN4 in human NCI-H23 cells at 1 uM by mass spectrometry based pull down assay; type: cell-based
[7] = target: Sarcoplasmic/endoplasmic reticulum calcium ATPase 2 (Homo sapiens) (UniProt P16615); assay: Binding affinity to ATP2A2 in human NCI-H23 cells at 1 uM by mass spectrometry based pull down assay; type: cell-based
[8] = target: T2, Mitogen-activated protein kinase kinase kinase 7 (Homo sapiens) (UniProt O43318); assay: Binding affinity to MAP3K7 in human NCI-H358 cells at 1 uM by mass spectrometry based pull down assay; type: cell-based
T2 sequence (whole entry): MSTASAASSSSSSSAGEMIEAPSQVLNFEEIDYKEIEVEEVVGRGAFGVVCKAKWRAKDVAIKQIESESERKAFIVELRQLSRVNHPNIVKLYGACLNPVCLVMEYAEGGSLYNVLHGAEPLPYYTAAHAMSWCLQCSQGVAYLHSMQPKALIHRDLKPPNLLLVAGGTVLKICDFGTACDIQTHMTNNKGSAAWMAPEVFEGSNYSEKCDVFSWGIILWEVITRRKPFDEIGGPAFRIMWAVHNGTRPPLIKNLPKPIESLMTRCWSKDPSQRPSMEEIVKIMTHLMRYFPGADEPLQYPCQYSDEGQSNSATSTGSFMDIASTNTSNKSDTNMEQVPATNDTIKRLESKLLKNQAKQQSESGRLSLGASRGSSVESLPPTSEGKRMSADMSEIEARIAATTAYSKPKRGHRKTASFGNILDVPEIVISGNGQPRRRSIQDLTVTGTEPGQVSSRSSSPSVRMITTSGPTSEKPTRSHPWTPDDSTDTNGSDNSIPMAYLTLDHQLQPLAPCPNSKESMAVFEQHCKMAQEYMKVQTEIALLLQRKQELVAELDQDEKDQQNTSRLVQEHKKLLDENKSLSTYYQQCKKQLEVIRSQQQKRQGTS

[9] = target: Proteasome Macropain subunit MB1 (Homo sapiens) (UniProt P28074); assay: Binding affinity to PSMB5 in human NCI-H23 cells at 1 uM by mass spectrometry based pull down assay; type: cell-based
[10] = target: Leucine-rich repeat-containing protein 15 (Homo sapiens) (UniProt Q8TF66); assay: Binding affinity to LRRC15 in human NCI-H23 cells at 1 uM by mass spectrometry based pull down assay; type: cell-based
[11] = target: T-complex protein 1 subunit epsilon (Homo sapiens) (UniProt P48643); assay: Binding affinity to CCT5 in human NCI-H23 cells at 1 uM by mass spectrometry based pull down assay; type: cell-based
[12] = target: Low molecular weight phosphotyrosine protein phosphatase (Homo sapiens) (UniProt P24666); assay: Binding affinity to ACP1 in human NCI-H358 cells at 1 uM by mass spectrometry based pull down assay; type: cell-based
In short: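 NCI-H23 or NCI-H358 cells were grown and lysed. Lysates were incubated overnight at 4 °C with 1 μM biotinylated covalent probe or DMSO, then pulled down on streptavidin beads. Proteins were run on polyacrylamide gels and stained with Coomassie. Bands were excised, digested and identified by mass spectrometry.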

[13] = target: 80S Ribosome (Homo sapiens) (UniProt P08865+P42677+P62753+P15880+P23396+P61247+P62701+P22090+P46782+P62081+P62241+P46781+P46783+P62280+P25398+P62277+P62263+P62841+P62244+P62249+P08708+P62269+P39019+P60866+P63220+P62266+P62847+P62851+P62854+P62979+P62857+P62273+P62861+P39023+P36578+P46777+Q02878+P18124+P62424+P62917+P32969+P27635+P62906+P62913+P30050+P26373+P40429+P50914+P61313+P18621+Q07020+Q02543+P84098+P46778+P35268+P62829+P62750+P83731+P61254+P61353+P46776+P46779+P47914+P62888+P62899+P62910+P49207+P42766+P18077+Q9Y3U8+P83881+P61927+P61513+P63173+P62891+P62945+P05388+P05386); assay: Binding affinity to RPL9 in human NCI-H358 cells at 1 uM by mass spectrometry based pull down assay; type: cell-based
[14] = target: Tropomyosin alpha-1 chain (Homo sapiens) (UniProt P09493); assay: Binding affinity to TPM1 in human NCI-H358 cells at 1 uM by mass spectrometry based pull down assay; type: cell-based
[15] = target: Calponin-2 (Homo sapiens) (UniProt Q99439); assay: Binding affinity to CNN2 in human NCI-H23 cells at 1 uM by mass spectrometry based pull down assay; type: cell-based
Sequence of Calponin-2 (Homo sapiens) (Q99439 whole entry): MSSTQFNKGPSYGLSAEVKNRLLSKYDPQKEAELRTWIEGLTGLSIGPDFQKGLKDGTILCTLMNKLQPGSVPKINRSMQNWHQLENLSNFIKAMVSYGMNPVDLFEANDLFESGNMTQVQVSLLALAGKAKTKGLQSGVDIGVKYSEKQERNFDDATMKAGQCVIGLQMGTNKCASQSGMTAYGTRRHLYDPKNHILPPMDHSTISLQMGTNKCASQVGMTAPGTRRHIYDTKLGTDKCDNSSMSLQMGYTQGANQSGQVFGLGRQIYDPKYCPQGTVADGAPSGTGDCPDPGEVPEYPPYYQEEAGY

Sequence of Cyclin-dependent kinase-like 2 (Homo sapiens) (Q92772 whole entry, the tested form may be a part): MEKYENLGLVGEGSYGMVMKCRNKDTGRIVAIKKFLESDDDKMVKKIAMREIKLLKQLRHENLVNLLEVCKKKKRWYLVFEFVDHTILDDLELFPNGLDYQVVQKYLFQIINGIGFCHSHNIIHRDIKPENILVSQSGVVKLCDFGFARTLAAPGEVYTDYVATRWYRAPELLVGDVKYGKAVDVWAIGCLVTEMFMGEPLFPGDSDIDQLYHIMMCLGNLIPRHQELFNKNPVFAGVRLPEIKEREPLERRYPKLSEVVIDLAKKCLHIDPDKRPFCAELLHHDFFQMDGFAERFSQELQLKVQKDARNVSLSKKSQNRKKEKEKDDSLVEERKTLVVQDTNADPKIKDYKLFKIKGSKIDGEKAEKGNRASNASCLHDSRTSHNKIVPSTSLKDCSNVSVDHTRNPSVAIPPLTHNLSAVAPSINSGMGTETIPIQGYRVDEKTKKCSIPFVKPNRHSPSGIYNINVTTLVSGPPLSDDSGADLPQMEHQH
Sequence of Tropomyosin alpha-1 chain (Homo sapiens) (P09493 whole entry): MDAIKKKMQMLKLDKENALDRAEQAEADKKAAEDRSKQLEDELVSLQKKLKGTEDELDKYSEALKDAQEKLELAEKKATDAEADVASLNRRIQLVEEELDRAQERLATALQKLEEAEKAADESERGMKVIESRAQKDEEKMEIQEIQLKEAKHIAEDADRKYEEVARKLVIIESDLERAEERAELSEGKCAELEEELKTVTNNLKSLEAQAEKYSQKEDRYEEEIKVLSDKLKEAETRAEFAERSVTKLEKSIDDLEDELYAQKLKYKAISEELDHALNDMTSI
Sequence of Low molecular weight phosphotyrosine protein phosphatase (Homo sapiens) (P24666 whole entry): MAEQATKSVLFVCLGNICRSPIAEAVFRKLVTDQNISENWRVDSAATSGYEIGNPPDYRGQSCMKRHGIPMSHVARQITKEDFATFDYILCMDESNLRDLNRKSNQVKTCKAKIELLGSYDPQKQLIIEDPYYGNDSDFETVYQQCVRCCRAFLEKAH
Sequence of Serine/threonine-protein kinase MARK2 (Homo sapiens) (Q7KZI7 whole entry): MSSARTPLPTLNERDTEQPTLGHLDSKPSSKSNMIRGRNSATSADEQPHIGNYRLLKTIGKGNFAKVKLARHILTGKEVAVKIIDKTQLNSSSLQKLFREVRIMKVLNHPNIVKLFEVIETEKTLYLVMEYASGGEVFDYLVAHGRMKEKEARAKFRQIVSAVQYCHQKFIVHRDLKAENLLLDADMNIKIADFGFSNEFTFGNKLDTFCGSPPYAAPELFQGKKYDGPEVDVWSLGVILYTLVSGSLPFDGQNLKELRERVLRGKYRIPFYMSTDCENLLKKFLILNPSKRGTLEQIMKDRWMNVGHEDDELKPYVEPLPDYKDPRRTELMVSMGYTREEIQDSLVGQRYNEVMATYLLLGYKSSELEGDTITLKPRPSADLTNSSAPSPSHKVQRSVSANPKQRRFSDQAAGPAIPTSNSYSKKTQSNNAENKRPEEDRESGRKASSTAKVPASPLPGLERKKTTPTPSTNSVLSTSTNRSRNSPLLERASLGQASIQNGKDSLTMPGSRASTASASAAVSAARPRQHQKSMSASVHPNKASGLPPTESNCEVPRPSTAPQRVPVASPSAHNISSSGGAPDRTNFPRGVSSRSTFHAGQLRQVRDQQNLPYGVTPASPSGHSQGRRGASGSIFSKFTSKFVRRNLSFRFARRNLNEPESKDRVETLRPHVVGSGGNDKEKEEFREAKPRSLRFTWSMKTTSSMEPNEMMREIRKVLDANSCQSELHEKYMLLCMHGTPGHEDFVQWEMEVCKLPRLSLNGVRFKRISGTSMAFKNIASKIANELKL
Sequence of Activated CDC42 kinase 1 (Homo sapiens) (Q07912 whole entry, looked up, the tested form may be a part): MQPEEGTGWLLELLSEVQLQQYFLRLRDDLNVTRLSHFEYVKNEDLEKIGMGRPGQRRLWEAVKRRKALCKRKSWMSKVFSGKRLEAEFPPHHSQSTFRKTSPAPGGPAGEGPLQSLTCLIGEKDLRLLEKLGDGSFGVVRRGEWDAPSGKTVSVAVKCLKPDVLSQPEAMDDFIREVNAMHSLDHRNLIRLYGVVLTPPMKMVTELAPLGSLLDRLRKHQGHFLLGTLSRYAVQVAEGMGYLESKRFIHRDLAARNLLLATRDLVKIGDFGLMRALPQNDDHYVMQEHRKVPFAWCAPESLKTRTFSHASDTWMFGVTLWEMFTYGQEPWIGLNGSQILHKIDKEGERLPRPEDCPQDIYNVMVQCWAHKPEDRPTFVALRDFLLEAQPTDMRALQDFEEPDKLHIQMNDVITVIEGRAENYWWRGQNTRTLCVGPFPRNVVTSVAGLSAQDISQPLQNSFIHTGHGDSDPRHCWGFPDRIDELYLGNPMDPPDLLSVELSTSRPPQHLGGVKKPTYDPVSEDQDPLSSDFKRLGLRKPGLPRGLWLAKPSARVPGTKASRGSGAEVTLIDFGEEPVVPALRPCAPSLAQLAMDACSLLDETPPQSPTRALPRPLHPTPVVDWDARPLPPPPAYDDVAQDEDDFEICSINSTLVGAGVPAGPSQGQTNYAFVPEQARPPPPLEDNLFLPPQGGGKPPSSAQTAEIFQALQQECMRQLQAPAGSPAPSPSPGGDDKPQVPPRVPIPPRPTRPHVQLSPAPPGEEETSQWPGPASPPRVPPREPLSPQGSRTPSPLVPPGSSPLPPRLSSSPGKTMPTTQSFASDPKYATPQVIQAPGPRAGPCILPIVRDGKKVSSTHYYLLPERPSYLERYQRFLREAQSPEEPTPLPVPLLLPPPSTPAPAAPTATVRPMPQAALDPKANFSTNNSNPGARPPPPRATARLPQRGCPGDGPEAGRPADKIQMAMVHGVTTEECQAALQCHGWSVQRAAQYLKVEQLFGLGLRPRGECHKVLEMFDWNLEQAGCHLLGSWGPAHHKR
Sequence of Sarcoplasmic/endoplasmic reticulum calcium ATPase 2 (Homo sapiens) (P16615 whole entry): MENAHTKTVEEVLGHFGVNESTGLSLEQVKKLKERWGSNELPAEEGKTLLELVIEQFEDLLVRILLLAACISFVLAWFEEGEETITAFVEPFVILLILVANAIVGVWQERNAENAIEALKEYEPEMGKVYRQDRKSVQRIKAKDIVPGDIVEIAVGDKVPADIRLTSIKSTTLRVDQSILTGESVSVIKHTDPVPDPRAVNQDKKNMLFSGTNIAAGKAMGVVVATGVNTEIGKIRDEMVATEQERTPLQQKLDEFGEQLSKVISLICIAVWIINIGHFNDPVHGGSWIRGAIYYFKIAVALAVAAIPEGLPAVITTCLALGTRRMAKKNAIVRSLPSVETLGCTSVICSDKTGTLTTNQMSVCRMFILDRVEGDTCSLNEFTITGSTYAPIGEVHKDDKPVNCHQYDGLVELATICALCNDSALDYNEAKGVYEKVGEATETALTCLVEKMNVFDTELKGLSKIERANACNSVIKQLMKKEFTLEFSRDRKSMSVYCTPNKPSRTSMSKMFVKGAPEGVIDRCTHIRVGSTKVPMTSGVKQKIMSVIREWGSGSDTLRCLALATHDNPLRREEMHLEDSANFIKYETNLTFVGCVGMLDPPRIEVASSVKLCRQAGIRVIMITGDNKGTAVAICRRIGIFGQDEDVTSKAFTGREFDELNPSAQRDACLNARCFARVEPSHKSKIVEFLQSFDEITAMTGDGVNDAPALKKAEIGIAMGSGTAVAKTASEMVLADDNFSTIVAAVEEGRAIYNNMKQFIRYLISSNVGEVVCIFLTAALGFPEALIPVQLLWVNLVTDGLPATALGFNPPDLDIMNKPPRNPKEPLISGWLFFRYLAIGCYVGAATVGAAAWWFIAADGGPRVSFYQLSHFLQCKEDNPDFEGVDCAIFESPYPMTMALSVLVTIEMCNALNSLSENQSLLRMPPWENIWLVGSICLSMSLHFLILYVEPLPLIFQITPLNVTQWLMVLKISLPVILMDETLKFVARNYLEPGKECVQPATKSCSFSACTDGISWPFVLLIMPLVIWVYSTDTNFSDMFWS
Sequence of T-complex protein 1 subunit epsilon (Homo sapiens) (P48643 whole entry, one chain of several): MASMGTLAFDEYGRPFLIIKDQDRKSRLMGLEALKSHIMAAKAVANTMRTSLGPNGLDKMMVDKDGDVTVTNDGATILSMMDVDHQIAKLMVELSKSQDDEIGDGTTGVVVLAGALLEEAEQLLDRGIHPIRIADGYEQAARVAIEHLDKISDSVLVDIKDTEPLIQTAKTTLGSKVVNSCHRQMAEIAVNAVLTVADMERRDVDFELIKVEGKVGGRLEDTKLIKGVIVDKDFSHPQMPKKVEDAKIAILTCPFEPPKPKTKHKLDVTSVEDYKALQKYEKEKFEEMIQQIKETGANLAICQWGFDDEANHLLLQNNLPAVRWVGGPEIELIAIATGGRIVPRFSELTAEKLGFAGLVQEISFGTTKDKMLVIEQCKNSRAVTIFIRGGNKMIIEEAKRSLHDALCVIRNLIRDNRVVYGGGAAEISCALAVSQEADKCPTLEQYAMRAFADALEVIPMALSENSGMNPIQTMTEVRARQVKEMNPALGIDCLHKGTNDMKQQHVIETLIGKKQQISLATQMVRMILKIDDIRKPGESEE
Sequence of Proteasome Macropain subunit MB1 (Homo sapiens) (P28074 whole entry): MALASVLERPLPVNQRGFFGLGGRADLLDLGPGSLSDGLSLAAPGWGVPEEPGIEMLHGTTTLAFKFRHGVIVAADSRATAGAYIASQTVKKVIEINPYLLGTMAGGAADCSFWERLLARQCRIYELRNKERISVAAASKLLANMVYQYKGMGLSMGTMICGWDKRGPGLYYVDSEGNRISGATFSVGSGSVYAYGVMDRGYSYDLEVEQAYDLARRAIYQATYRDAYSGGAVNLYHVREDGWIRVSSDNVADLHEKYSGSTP

SMILES: C=CC(=O)Nc1ccccc1Nc1nc(Nc2ccc(N3CCN(C)CC3)cc2)ncc1Cl
inhibition [1]: -5.7%
inhibition [2]: 45.1%

SMILES: COc1cc(O)c2c(c1)/C=C/C[C@H](O)[C@H](O)C(=O)/C=C\C[C@H](C)OC2=O
Activity [3]: 76%
Activity [4]: 0.35%

Activity [5]: Active
Activity [6]: Active
Activity [7]: Active
Activity [8]: Active
Activity [9]: Active
Activity [10]: Active
Activity [11]: Active
Activity [12]: Active
Activity [13]: Active
Activity [14]: Active
Activity [15]: Active
SMILES: C=CC(=O)Nc1ccccc1Nc1nc(Nc2ccc(N3CCN(CCOCCOCCOCCNC(=O)CCCC[C@@H]4SC[C@@H]5NC(=O)N[C@@H]54)CC3)cc2)ncc1Cl
